Reference: paper PMC9041111 (RSC Advances, 2021)

Columns and labels:
KCa3.1 channel = KCa3.1 channel (Homo sapiens, UniProt O15554); assay: whole-cell patch clamp on A549-3R cells, 1-EBIO activated KCa3.1 current; assay type: cell-based
[1] = in vitro metabolism with mouse liver microsomes and NADPH, LC-MS/MS; assay type: in vitro ADME; conditions: mouse liver microsomes, NADPH, 37 °C, 90 min
In short: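 The non-radioactive fluorinated reference compound was incubated with mouse liver microsomes and NADPH at 37 °C for 90 min. The reaction was stopped with CH3CN/CH3OH (1:1), cooled and centrifuged to remove protein. The supernatant was analysed by ESI LC-MS/MS (qToF). The metabolite was assigned from the accurate m/z of the [M + H]+ ion against the calculated exact mass.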

[2] = chemical stability under 18F-labelling conditions; assay type: physicochemical; conditions: 10 min, DMF

KCa3.1 channel, sequence (O15554 whole entry): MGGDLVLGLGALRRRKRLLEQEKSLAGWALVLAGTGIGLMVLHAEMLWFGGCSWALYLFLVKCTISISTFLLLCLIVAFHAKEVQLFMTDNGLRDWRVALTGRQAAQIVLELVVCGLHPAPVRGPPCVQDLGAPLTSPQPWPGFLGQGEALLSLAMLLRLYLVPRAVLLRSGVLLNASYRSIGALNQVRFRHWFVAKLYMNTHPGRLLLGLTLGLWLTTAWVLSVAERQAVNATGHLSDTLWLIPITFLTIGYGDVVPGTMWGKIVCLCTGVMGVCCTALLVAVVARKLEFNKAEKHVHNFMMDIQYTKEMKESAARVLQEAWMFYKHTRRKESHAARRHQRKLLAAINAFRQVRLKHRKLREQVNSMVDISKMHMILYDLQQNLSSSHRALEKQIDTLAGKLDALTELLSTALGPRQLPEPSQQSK

CCn1c(=O)[nH]c2ccccc21 [1-EBIO, 1-ethyl-2-benzimidazolone]
effect on current (current density) in patch clamp (KCa3.1 channel; 1-EBIO 50 μM, applied 2-5 min, n = 5): increased outward current

NC(=O)C(c1ccccc1)(c1ccc(F)cc1)c1ccc(OCCF)cc1 (centres unmarked) [compound 28]
effect on 1-EBIO activated KCa3.1 mediated current (KCa3.1 channel; 28 at 10 μM after 1-EBIO 50 μM, n = 5): reduced ionic current
main metabolite [1]: phenol 9

NC(=O)C(c1ccccc1)(c1ccc(F)cc1)c1ccc(F)cc1 [senicapoc]
effect on 1-EBIO activated KCa3.1 mediated current (KCa3.1 channel; senicapoc 1 μM, applied consecutively after 28, n = 5): complete inhibition
Stability (TLC) ([2]; (NH4)2C2O4 (5 eq.), 90 °C): Stable
Stability (TLC) ([2]; (NH4)2C2O4 (5 eq.), 110 °C): Stable
Stability (TLC) ([2]; (NH4)2C2O4 (5 eq.), 130 °C): Stable
Stability (TLC) ([2]; K2CO3 (5 eq.), 90 °C): Partial decomposition
Stability (TLC) ([2]; K2CO3 (5 eq.), 110 °C): Partial decomposition
Stability (TLC) ([2]; K2CO3 (5 eq.), 130 °C): Complete decomposition
Stability (TLC) ([2]; TBAF (5 eq.), 90 °C): Complete decomposition
Stability (TLC) ([2]; TBAF (5 eq.), 110 °C): Complete decomposition
Stability (TLC) ([2]; TBAF (5 eq.), 130 °C): Complete decomposition
Stability (TLC) ([2]; no base, 130 °C): Stable
